Measured values reported in ChEMBL document CHEMBL5058577, “EUbOPEN Chemogenomics Library 2 (Multiplex)” (2022).

System: Fibroblast
Assay: Multiplex assay against human fibroblast
Assay type: toxicity, cell-based
Summary of the method: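 Values for tubulin, mitochondrial-mass and membrane-permeability phenotypes are per cents of cells with healthy nuclei. These cells were identified by CellPathfinder machine-learning gating of live cells that had been stained at seeding with Hoechst33342, BioTracker Green Microtubule Cytoskeleton Dye, MitoTracker Red and Annexin V Alexa Fluor 680 and imaged on a CQ1 microscope at 37°C and 5% CO2 after compound addition. The gating first set Hoechst high-intensity objects apart from normal cells, then split normal cells into healthy, pyknosed or fragmented nuclei, and pyknosed cells into mitotic or apoptotic.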

[1] = 12 h, 1 µM, compound concentration 1 uM, replicate 1
[2] = 12 h, 1 µM, compound concentration 1 uM, replicate 2
[3] = 12 h, 10 µM, compound concentration 10 uM, replicate 1
[4] = 12 h, 10 µM, compound concentration 10 uM, replicate 2
[5] = 24 h, 1 µM, compound concentration 1 uM, replicate 1
[6] = 24 h, 1 µM, compound concentration 1 uM, replicate 2
[7] = 24 h, 10 µM, compound concentration 10 uM, replicate 1
[8] = 24 h, 10 µM, compound concentration 10 uM, replicate 2
[9] = 48 h, 1 µM, compound concentration 1 uM, replicate 1
[10] = 48 h, 1 µM, compound concentration 1 uM, replicate 2
[11] = 48 h, 10 µM, compound concentration 10 uM, replicate 1
[12] = 48 h, 10 µM, compound concentration 10 uM, replicate 2

Cc1sc2c(c1C)C(c1ccc(Cl)cc1)=N[C@H](CC(=O)OC(C)(C)C)c1nnc(C)n1-2
Population Apoptotic (%) [1]: 43%
Population Fragmented Nuclei (%) [1]: 15%
Population Healthy Nuclei (%) [1]: 62%
Population Hoechst High Intensity Objects (%) [1]: 2%
Population Membrane Permeable-Phenotype (%) [1]: 0%
Population Mitochondria Different-Phenotype (%) [1]: 5%
Population Mitotic Cells (%) [1]: 56%
Population Normal (%) [1]: 97%
Population Pyknosed Nuclei (%) [1]: 22%
Population Tubulin-Different-Phenotype (%) [1]: 30%
Total Cell Count [1]: 180
Population Apoptotic (%) [2]: 33%
Population Fragmented Nuclei (%) [2]: 26%
Population Healthy Nuclei (%) [2]: 51%
Population Hoechst High Intensity Objects (%) [2]: 5%
Population Membrane Permeable-Phenotype (%) [2]: 15%
Population Mitochondria Different-Phenotype (%) [2]: 10%
Population Mitotic Cells (%) [2]: 66%
Population Normal (%) [2]: 94%
Population Tubulin-Different-Phenotype (%) [2]: 46%
Total Cell Count [2]: 159
Population Apoptotic (%) [3]: 43%
Population Fragmented Nuclei (%) [3]: 19%
Population Healthy Nuclei (%) [3]: 55%
Population Hoechst High Intensity Objects (%) [3]: 7%
Population Membrane Permeable-Phenotype (%) [3]: 0%
Population Mitochondria Different-Phenotype (%) [3]: 15%
Population Mitotic Cells (%) [3]: 56%
Population Normal (%) [3]: 92%
Population Pyknosed Nuclei (%) [3]: 25%
Population Tubulin-Different-Phenotype (%) [3]: 90%
Total Cell Count [3]: 128
Population Apoptotic (%) [4]: 51%
Population Fragmented Nuclei (%) [4]: 30%
Population Healthy Nuclei (%) [4]: 39%
Population Hoechst High Intensity Objects (%) [4]: 5%
Population Membrane Permeable-Phenotype (%) [4]: 4%
Population Mitochondria Different-Phenotype (%) [4]: 20%
Population Mitotic Cells (%) [4]: 48%
Population Normal (%) [4]: 94%
Population Pyknosed Nuclei (%) [4]: 29%
Population Tubulin-Different-Phenotype (%) [4]: 95%
Total Cell Count [4]: 169
Population Apoptotic (%) [5]: 82%
Population Fragmented Nuclei (%) [5]: 17%
Population Healthy Nuclei (%) [5]: 60%
Population Hoechst High Intensity Objects (%) [5]: 2%
Population Membrane Permeable-Phenotype (%) [5]: 0%
Population Mitochondria Different-Phenotype (%) [5]: 2%
Population Mitotic Cells (%) [5]: 17%
Population Normal (%) [5]: 97%
Population Pyknosed Nuclei (%) [5]: 21%
Population Tubulin-Different-Phenotype (%) [5]: 29%
Total Cell Count [5]: 186
Population Apoptotic (%) [6]: 46%
Population Fragmented Nuclei (%) [6]: 29%
Population Healthy Nuclei (%) [6]: 50%
Population Hoechst High Intensity Objects (%) [6]: 6%
Population Membrane Permeable-Phenotype (%) [6]: 11%
Population Mitochondria Different-Phenotype (%) [6]: 5%
Population Mitotic Cells (%) [6]: 53%
Population Normal (%) [6]: 93%
Population Pyknosed Nuclei (%) [6]: 20%
Population Tubulin-Different-Phenotype (%) [6]: 51%
Total Cell Count [6]: 149
Population Apoptotic (%) [7]: 75%
Population Fragmented Nuclei (%) [7]: 16%
Population Healthy Nuclei (%) [7]: 69%
Population Hoechst High Intensity Objects (%) [7]: 8%
Population Membrane Permeable-Phenotype (%) [7]: 2%
Population Mitochondria Different-Phenotype (%) [7]: 19%
Population Mitotic Cells (%) [7]: 25%
Population Normal (%) [7]: 91%
Population Pyknosed Nuclei (%) [7]: 14%
Population Tubulin-Different-Phenotype (%) [7]: 76%
Total Cell Count [7]: 123
Population Apoptotic (%) [8]: 51%
Population Fragmented Nuclei (%) [8]: 26%
Population Healthy Nuclei (%) [8]: 45%
Population Hoechst High Intensity Objects (%) [8]: 4%
Population Membrane Permeable-Phenotype (%) [8]: 4%
Population Mitochondria Different-Phenotype (%) [8]: 26%
Population Mitotic Cells (%) [8]: 48%
Population Normal (%) [8]: 95%
Population Pyknosed Nuclei (%) [8]: 27%
Population Tubulin-Different-Phenotype (%) [8]: 87%
Total Cell Count [8]: 165
Population Apoptotic (%) [9]: 63%
Population Fragmented Nuclei (%) [9]: 19%
Population Healthy Nuclei (%) [9]: 66%
Population Hoechst High Intensity Objects (%) [9]: 5%
Population Membrane Permeable-Phenotype (%) [9]: 0%
Population Mitochondria Different-Phenotype (%) [9]: 2%
Population Mitotic Cells (%) [9]: 36%
Population Normal (%) [9]: 94%
Population Pyknosed Nuclei (%) [9]: 13%
Population Tubulin-Different-Phenotype (%) [9]: 28%
Total Cell Count [9]: 170
Population Apoptotic (%) [10]: 53%
Population Fragmented Nuclei (%) [10]: 29%
Population Healthy Nuclei (%) [10]: 49%
Population Membrane Permeable-Phenotype (%) [10]: 12%
Population Mitochondria Different-Phenotype (%) [10]: 10%
Population Mitotic Cells (%) [10]: 46%
Population Normal (%) [10]: 95%
Population Pyknosed Nuclei (%) [10]: 21%
Population Tubulin-Different-Phenotype (%) [10]: 69%
Total Cell Count [10]: 140
Population Apoptotic (%) [11]: 50%
Population Fragmented Nuclei (%) [11]: 21%
Population Healthy Nuclei (%) [11]: 66%
Population Hoechst High Intensity Objects (%) [11]: 1%
Population Membrane Permeable-Phenotype (%) [11]: 1%
Population Mitochondria Different-Phenotype (%) [11]: 13%
Population Mitotic Cells (%) [11]: 50%
Population Normal (%) [11]: 98%
Population Pyknosed Nuclei (%) [11]: 12%
Population Tubulin-Different-Phenotype (%) [11]: 70%
Total Cell Count [11]: 134
Population Apoptotic (%) [12]: 63%
Population Fragmented Nuclei (%) [12]: 35%
Population Healthy Nuclei (%) [12]: 51%
Population Membrane Permeable-Phenotype (%) [12]: 4%
Population Mitochondria Different-Phenotype (%) [12]: 9%
Population Mitotic Cells (%) [12]: 36%
Population Pyknosed Nuclei (%) [12]: 13%
Population Tubulin-Different-Phenotype (%) [12]: 88%
Total Cell Count [12]: 170
